MIC and IC50 data for 68 molecules are collected here from ChEMBL document CHEMBL3576786, “Discovery of target based novel pyrrolyl phenoxy derivatives as antimycobacterial agents: an in silico approach” (Eur J Med Chem, 2015).

The test system of test [1] is Mycobacterium tuberculosis. Description: Antimycobacterial activity against Mycobacterium tuberculosis H37Rv assessed as inhibition of bacterial growth after 5 days by Microplate Alamar Blue Assay. Format: functional. Particulars: 120 h. (In general: Alamar Blue is a resazurin reagent that responds to reducing activity.)
The test system of the next test is A549. Description: Cytotoxicity against human A549 assessed as inhibition of cell proliferation by MTT assay. Type of test: cell-based. An outline of the steps: (§1)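 MTT read-out; IC50 taken as the concentration giving a 50% drop in optical density of treated cells relative to untreated cells.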
The subject of a further test is Vero. Description: Cytotoxicity against African green monkey Vero cells assessed as inhibition of cell proliferation by MTT assay. Type of test: cell-based. Particulars: Chlorocebus sabaeus. In outline:
as §1
(In general: Tetrazolium dyes change colour on reduction, which living cells bring about.)

The MIC is the smallest concentration in the dilution series that meets the test's criterion for growth inhibition. What is called IC50 is the concentration that inhibits the measured activity by half.

≈ marks a conversion by molar mass, not a printed value. Some results are limits rather than exact numbers.

With `Cc1ccc(OCCCOc2ccc(-n3cccc3)cc2)cc1`, the MIC in test [1] was 12.5 µg/mL (≈ 40.7 µM). As for `Oc1cc(OCCCOc2ccc(-n3cccc3)cc2)ccc1Cl`, the minimum inhibitory concentration (MIC) in test [1] stood at 6.25 µg/mL (≈ 18.2 µM). As for `Cc1ccccc1OCCOc1ccc(-n2cccc2)cc1`, the MIC in test [1] was found to be 25 µg/mL (≈ 85.2 µM). As for `c1ccc2cc(OCCCOc3ccc(-n4cccc4)cc3)ccc2c1`, the IC50 with A549 amounted to 235 µM; with Vero, 238 µM. The MIC in test [1] came out at 3.12 µg/mL (≈ 9.1 µM). In the case of `Cc1ccc(OCCCOc2ccc(-n3cccc3)cc2)c(C)c1`, in test [1], the minimal inhibitory concentration (MIC) amounted to 25 µg/mL (≈ 77.8 µM).

On to `CCOc1cc(C=O)ccc1OCCCOc1ccc(-n2cccc2)cc1`, for which the IC50 in the test with A549 was 223 µM; in the test with Vero it was 215 µM. Besides, the MIC in test [1] was 3.12 µg/mL (≈ 8.55 µM). With `Oc1ccc(OCCCOc2ccc(-n3cccc3)cc2)cc1`, the MIC in test [1] is 12.5 µg/mL (≈ 40.4 µM).

Take `Oc1ccccc1OCCCOc1ccc(-n2cccc2)cc1`: the MIC in test [1] turned out to be 12.5 µg/mL (≈ 40.4 µM).

In the case of `Cc1ccc(C)n1-c1ccc(OCCCOc2ccc(-n3cccc3)cc2)cc1`, the IC50 in the test on A549 amounted to 237 µM; with Vero, 235 µM. The minimal inhibitory concentration (MIC) in test [1] is 3.12 µg/mL (≈ 8.09 µM). As for `N#Cc1ccc(OCCOc2ccc(-n3cccc3)cc2)cc1`, the minimal inhibitory concentration (MIC) in test [1] was found to be 6.25 µg/mL (≈ 20.5 µM). Consider `Nc1ccc(OCCCOc2ccc(-n3cccc3)cc2)cc1`, for which the minimum inhibitory concentration (MIC) in test [1] amounted to 50 µg/mL (≈ 162 µM).

`Oc1cc(Cl)ccc1Oc1ccc(Cl)cc1Cl` [TRICLOSAN]: the MIC in test [1] turned out to be 10 µg/mL (≈ 34.5 µM). As for `O=Cc1ccc(OCCCOc2ccc(-n3cccc3)cc2)cc1`, the MIC in test [1] stood at 12.5 µg/mL (≈ 38.9 µM).

On to `CCOc1cc(C=O)ccc1OCCOc1ccc(-n2cccc2)cc1`, for which the IC50 with A549 came to 217 µM; in the test on Vero it was 211 µM. The minimum inhibitory concentration (MIC) in test [1] is 3.12 µg/mL (≈ 8.89 µM). Take `Oc1cccc(OCCCOc2ccc(-n3cccc3)cc2)c1`: the MIC in test [1] was found to be 12.5 µg/mL (≈ 40.4 µM).

Regarding `Ic1ccc(OCCOc2ccc(-n3cccc3)cc2)cc1`, the minimum inhibitory concentration (MIC) in test [1] was found to be 12.5 µg/mL (≈ 30.8 µM). `NNC(=O)c1ccncc1` [ISONIAZID]: the IC50 in the test on A549 and with Vero was above 450 µM in each case. For the same molecule, the MIC in test [1] came to 0.25 µg/mL (≈ 1.82 µM). For the molecule `Cc1cc(C)cc(OCCOc2ccc(-n3cccc3)cc2)c1`, the minimum inhibitory concentration (MIC) in test [1] was found to be 50 µg/mL (≈ 163 µM). `Clc1ccccc1OCCOc1ccc(-n2cccc2)cc1`: the minimal inhibitory concentration (MIC) in test [1] was determined as 25 µg/mL (≈ 79.7 µM).

As to `c1ccc2cc(OCCOc3ccc(-n4cccc4)cc3)ccc2c1`, the results for the half-maximal inhibitory concentration (IC50) in the test with A549 and in the test with Vero were 233 µM and 231 µM, respectively. Further, in test [1], the minimum inhibitory concentration (MIC) was 3.12 µg/mL (≈ 9.49 µM). `Nc1cccc(OCCCOc2ccc(-n3cccc3)cc2)c1`: the MIC in test [1] is 100 µg/mL (≈ 324 µM). Turning to `Cc1ccc(C)c(OCCOc2ccc(-n3cccc3)cc2)c1`, in test [1], the MIC was 25 µg/mL (≈ 81.3 µM). For the molecule `Cc1cccc(OCCCOc2ccc(-n3cccc3)cc2)c1`, the MIC in test [1] stood at 25 µg/mL (≈ 81.3 µM). The same measure, in the same setting: in the case of `Clc1cccc(OCCCOc2ccc(-n3cccc3)cc2)c1` it was 50 µg/mL (≈ 153 µM).

`Nc1ccccc1OCCOc1ccc(-n2cccc2)cc1`: the minimum inhibitory concentration (MIC) in test [1] worked out at 100 µg/mL (≈ 340 µM). Consider `Ic1ccc(OCCCOc2ccc(-n3cccc3)cc2)cc1`, for which the MIC in test [1] worked out at 12.5 µg/mL (≈ 29.8 µM).

For the molecule `Clc1cccc(OCCOc2ccc(-n3cccc3)cc2)c1`, in test [1], the minimum inhibitory concentration (MIC) turned out to be 25 µg/mL (≈ 79.7 µM). For the molecule `Cc1cc(C)cc(OCCCOc2ccc(-n3cccc3)cc2)c1`, the minimal inhibitory concentration (MIC) in test [1] was 25 µg/mL (≈ 77.8 µM). In the case of `Clc1ccc(OCCOc2ccc(-n3cccc3)cc2)cc1`, the minimal inhibitory concentration (MIC) in test [1] is 12.5 µg/mL (≈ 39.8 µM). As to `Nc1ccc(OCCOc2ccc(-n3cccc3)cc2)cc1`, in test [1], the MIC is 100 µg/mL (≈ 340 µM).

On to `O=[N+]([O-])c1ccc(OCCCOc2ccc(-n3cccc3)cc2)cc1`, for which the MIC in test [1] stood at 100 µg/mL (≈ 296 µM). For `Brc1ccccc1OCCCOc1ccc(-n2cccc2)cc1`, the MIC in test [1] is 25 µg/mL (≈ 67.2 µM). As to `c1ccn(-c2ccc(OCCCOc3ccc(-n4cccc4)cc3)cc2)c1`, in test [1], the minimal inhibitory concentration (MIC) is 6.25 µg/mL (≈ 17.4 µM).

`Oc1cc(OCCOc2ccc(-n3cccc3)cc2)ccc1Cl`: in test [1], the minimal inhibitory concentration (MIC) is 6.25 µg/mL (≈ 19 µM). Turning to `Brc1ccc(OCCCOc2ccc(-n3cccc3)cc2)cc1`, the minimal inhibitory concentration (MIC) in test [1] was determined as 6.25 µg/mL (≈ 16.8 µM). The same measure, in the same setting: then `c1ccc(OCCCOc2ccc(-n3cccc3)cc2)cc1`, with 50 µg/mL (≈ 170 µM); and `Clc1ccc(OCCCOc2ccc(-n3cccc3)cc2)cc1`, with 6.25 µg/mL (≈ 19.1 µM).

`O=[N+]([O-])c1ccc(OCCOc2ccc(-n3cccc3)cc2)cc1`: in test [1], the MIC is 50 µg/mL (≈ 154 µM). Take `Oc1cc(O)cc(OCCCOc2ccc(-n3cccc3)cc2)c1`: the results for the concentration for half-maximal inhibition (IC50) with A549 and with Vero were 227 µM and 220 µM, respectively. Besides, the MIC in test [1] came out at 3.12 µg/mL (≈ 9.6 µM). As to `Cc1cccc(OCCOc2ccc(-n3cccc3)cc2)c1`, the MIC in test [1] is 25 µg/mL (≈ 85.2 µM).

Regarding `Cc1ccc(C)c(OCCCOc2ccc(-n3cccc3)cc2)c1`, the minimum inhibitory concentration (MIC) in test [1] is 25 µg/mL (≈ 77.8 µM).

Consider `Brc1ccc(OCCOc2ccc(-n3cccc3)cc2)cc1`, for which the MIC in test [1] amounted to 12.5 µg/mL (≈ 34.9 µM). On to `O=[N+]([O-])c1ccc(OCCOc2ccc(-n3cccc3)cc2)c([N+](=O)[O-])c1`, for which the MIC in test [1] was found to be 100 µg/mL (≈ 271 µM). Turning to `Fc1ccc(OCCCOc2ccc(-n3cccc3)cc2)cc1`, in test [1], the minimal inhibitory concentration (MIC) turned out to be 6.25 µg/mL (≈ 20.1 µM). Consider `Clc1ccccc1OCCCOc1ccc(-n2cccc2)cc1`, for which, in test [1], the minimal inhibitory concentration (MIC) is 25 µg/mL (≈ 76.3 µM).

For the molecule `Brc1cccc(OCCCOc2ccc(-n3cccc3)cc2)c1`, the minimum inhibitory concentration (MIC) in test [1] was found to be 25 µg/mL (≈ 67.2 µM).

For `Oc1ccccc1OCCOc1ccc(-n2cccc2)cc1`, the minimum inhibitory concentration (MIC) in test [1] came to 12.5 µg/mL (≈ 42.3 µM).

For `Oc1cccc(OCCOc2ccc(-n3cccc3)cc2)c1`, the MIC in test [1] stood at 6.25 µg/mL (≈ 21.2 µM). Consider `Oc1ccc(OCCOc2ccc(-n3cccc3)cc2)cc1`, for which, in test [1], the MIC turned out to be 12.5 µg/mL (≈ 42.3 µM). In the case of `COc1cc(C=O)ccc1OCCOc1ccc(-n2cccc2)cc1`, the MIC in test [1] was found to be 6.25 µg/mL (≈ 18.5 µM).

On to `Fc1ccc(OCCOc2ccc(-n3cccc3)cc2)cc1`, for which the MIC in test [1] amounted to 6.25 µg/mL (≈ 21 µM). On the same count and under the same terms, in the case of `Cc1ccc(C)n1-c1ccc(OCCOc2ccc(-n3cccc3)cc2)cc1` it was 6.25 µg/mL (≈ 16.8 µM).

`Oc1cc(O)cc(OCCOc2ccc(-n3cccc3)cc2)c1`: the IC50 with A549 amounted to 237 µM; in the test with Vero it was 231 µM. For the same molecule, the MIC in test [1] was found to be 3.12 µg/mL (≈ 10 µM). Consider `O=[N+]([O-])c1ccc(OCCCOc2ccc(-n3cccc3)cc2)c([N+](=O)[O-])c1`, for which, in test [1], the minimal inhibitory concentration (MIC) was 100 µg/mL (≈ 261 µM). With `Cc1ccc(OCCOc2ccc(-n3cccc3)cc2)c(C)c1`, the MIC in test [1] was 12.5 µg/mL (≈ 40.7 µM). As to `Cc1ccc(OCCOc2ccc(-n3cccc3)cc2)cc1`, the MIC in test [1] stood at 25 µg/mL (≈ 85.2 µM). The same measure, in the same setting: in the case of `O=Cc1ccc(OCCOc2ccc(-n3cccc3)cc2)cc1` it was 12.5 µg/mL (≈ 40.7 µM); in that of `c1ccn(-c2ccc(OCCOc3ccc(-n4cccc4)cc3)cc2)c1`, 6.25 µg/mL (≈ 18.1 µM); in that of `Nc1cccc(OCCOc2ccc(-n3cccc3)cc2)c1`, 100 µg/mL (≈ 340 µM). As to `Brc1ccccc1OCCOc1ccc(-n2cccc2)cc1`, the minimal inhibitory concentration (MIC) in test [1] was 25 µg/mL (≈ 69.8 µM).

Turning to `c1ccc(OCCOc2ccc(-n3cccc3)cc2)cc1`, the MIC in test [1] was found to be 50 µg/mL (≈ 179 µM). As to `c1ccc2c(OCCOc3ccc(-n4cccc4)cc3)cccc2c1`, the concentration for half-maximal inhibition (IC50) in the test with A549 was determined as 215 µM; with Vero, 220 µM. The minimum inhibitory concentration (MIC) in test [1] was 3.12 µg/mL (≈ 9.49 µM). For `Nc1ccccc1OCCCOc1ccc(-n2cccc2)cc1`, the minimal inhibitory concentration (MIC) in test [1] came out at 100 µg/mL (≈ 324 µM). The same measure, in the same setting: in the case of `Brc1cccc(OCCOc2ccc(-n3cccc3)cc2)c1` it was 25 µg/mL (≈ 69.8 µM). For the molecule `c1ccc2c(OCCCOc3ccc(-n4cccc4)cc3)cccc2c1`, the IC50 amounted to 243 µM in the test with A549 and 240 µM with Vero. Moreover, in test [1], the MIC was 1.6 µg/mL (≈ 4.66 µM).

Consider `COc1cc(C=O)ccc1OCCCOc1ccc(-n2cccc2)cc1`, for which the concentration for half-maximal inhibition (IC50) was found to be 210 µM in the test with A549 and 212 µM in the test on Vero. The minimal inhibitory concentration (MIC) in test [1] was 3.12 µg/mL (≈ 8.89 µM). Consider `N#Cc1ccc(OCCCOc2ccc(-n3cccc3)cc2)cc1`, for which the minimum inhibitory concentration (MIC) in test [1] came to 6.25 µg/mL (≈ 19.6 µM). On the same count and under the same terms, in the case of `Cc1ccccc1OCCCOc1ccc(-n2cccc2)cc1` it was 25 µg/mL (≈ 81.3 µM).
